Source: article PMC5910468 (Advances in Therapy, 2018)
Read-outs that look alike come from different tables or passages of the source.

Columns and labels:
[1] = Pulse rate change from baseline to end of treatment; assay type: in vivo, human
[2] = assay type: in vivo, human; settings: for Gastrointestinal disorders, proportion of subjects / Adverse events, proportion of subjects: 8 subjects
Method in brief: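 Double-blind, placebo-controlled, 13 weeks of once-weekly s.c. dosing plus 5 weeks of follow-up. Monitored adverse events, hypoglycemic episodes, vital signs, ECG and physical examination. Laboratory tests covered hematology, biochemistry, calcitonin and urinalysis, and anti-drug antibodies were measured at follow-up. Every randomized subject given at least one dose was included in the safety analysis.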

[3] = assay type: in vivo, human; settings: for AUC0–168h,sema,SS estimated race ratio [95% CI] (Japanese/Caucasian) / Cmax,sema,SS estimated race ratio [95% CI] (Japanese/Caucasian): steady state
Method in brief: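 Healthy Japanese or Caucasian men, s.c. once weekly with stepwise escalation from 0.25 mg. Plasma drug measured by validated LC–MS/MS. Dense sampling 0–168 h after first dose and 0–840 h after last dose (day 84), with pre-dose troughs from day 7 to 84. AUC0–168h by linear trapezoidal method at actual times. Racc,DC = (AUC_SS/last dose)/(AUC_SD/first dose). Log values fitted by linear normal model (race, dose, race×dose) and back-transformed to ratios with 95% CI.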

[4] = semaglutide; cited from earlier work
[5] = SUSTAIN 6, no change with placebo, cited from earlier work
[6] = Anti-semaglutide antibodies; assay type: in vivo, human; settings: both populations, 0.5 and 1.0 mg, at follow-up
[7] = Japanese subjects, 0.5 mg, placebo 16.7%
[8] = Japanese subjects, 1.0 mg, placebo 16.7%
[9] = semaglutide 0.5 mg s.c. once weekly
[10] = semaglutide 1.0 mg s.c. once weekly

Pulse rate increase from baseline to end of treatment ([1]; Caucasian subjects, 0.5 mg, placebo 2.8 bpm): 14.6 bpm | Pulse rate increase from baseline to end of treatment ([1]; Caucasian subjects, 1.0 mg, placebo 2.8 bpm): 10.5 bpm | Pulse rate increase from baseline to end of treatment ([1]; Japanese subjects, 0.5 mg, placebo decrease of 0.5 bpm): 8.5 bpm | Pulse rate increase from baseline to end of treatment ([1]; Japanese subjects, 1.0 mg, placebo decrease of 0.5 bpm): 10.4 bpm | Gastrointestinal disorders, proportion of subjects ([2]; Caucasian subjects, 0.5 mg, placebo 0.0%): 25.0% | Gastrointestinal disorders, proportion of subjects ([2]; Caucasian subjects, 1.0 mg, placebo 0.0%): 25.0% | Gastrointestinal disorders, proportion of subjects [2, 7]: 62.5% | Gastrointestinal disorders, proportion of subjects [2, 8]: 37.5% | Biochemistry parameters, including amylase, lipase and calcitonin ([2]; any of the treatment or race groups): No noticeable trends | Hypoglycemic events ([2]; both populations, 0.5 and 1.0 mg, during the trial): No hypoglycemic events were reported | Dose-corrected accumulation ratio ([3]; overall statement, once-weekly dosing, both races and doses): approximately 2 | Racc,DC,sema estimated race ratio [95% CI] (Japanese/Caucasian) ([3]; semaglutide 0.5 mg): 0.87 [0.78; 0.96] | AUC0–168h,sema,SS estimated race ratio [95% CI] (Japanese/Caucasian) [3, 9]: 1.06 [0.92; 1.23] | Cmax,sema,SS estimated race ratio [95% CI] (Japanese/Caucasian) [3, 9]: 1.06 [0.91; 1.23] | Racc,DC,sema estimated race ratio [95% CI] (Japanese/Caucasian) ([3]; semaglutide 1.0 mg): 0.90 [0.82; 1.00] | AUC0–168h,sema,SS estimated race ratio [95% CI] (Japanese/Caucasian) [3, 10]: 0.99 [0.85; 1.16] | Cmax,sema,SS estimated race ratio [95% CI] (Japanese/Caucasian) [3, 10]: 1.02 [0.87; 1.19]
Structure (SMILES): CC[C@H](C)[C@H](NC(=O)[C@H](Cc1ccccc1)NC(=O)[C@H](CCC(=O)O)NC(=O)[C@H](CCCCNC(=O)COCCOCCNC(=O)COCCOCCNC(=O)CC[C@H](NC(=O)CCCCCCCCCCCCCCCCC(=O)O)C(=O)O)NC(=O)[C@H](C)NC(=O)[C@H](C)NC(=O)[C@H](CCC(N)=O)NC(=O)CNC(=O)[C@H](CCC(=O)O)NC(=O)[C@H](CC(C)C)NC(=O)[C@H](Cc1ccc(O)cc1)NC(=O)[C@H](CO)NC(=O)[C@H](CO)NC(=O)[C@@H](NC(=O)[C@H](CC(=O)O)NC(=O)[C@H](CO)NC(=O)[C@@H](NC(=O)[C@H](Cc1ccccc1)NC(=O)[C@@H](NC(=O)CNC(=O)[C@H](CCC(=O)O)NC(=O)C(C)(C)NC(=O)[C@@H](N)Cc1cnc[nH]1)[C@@H](C)O)[C@@H](C)O)C(C)C)C(=O)N[C@@H](C)C(=O)N[C@@H](Cc1c[nH]c2ccccc12)C(=O)N[C@@H](CC(C)C)C(=O)N[C@H](C(=O)N[C@@H](CCCNC(=N)N)C(=O)NCC(=O)N[C@@H](CCCNC(=N)N)C(=O)NCC(=O)O)C(C)C [Semaglutide]
Adverse events, proportion of subjects ([2]; Caucasian subjects, 0.5 mg, placebo 33.3%): 50.0% | Adverse events, proportion of subjects ([2]; Caucasian subjects, 1.0 mg, placebo 33.3%): 62.5% | Adverse events, proportion of subjects [2, 7]: 75.0% | Adverse events, proportion of subjects [2, 8]: 62.5% | ECG readings or physical examinations ([2]; both populations, 0.5 and 1.0 mg): no clinically significant abnormalities | Severity of adverse events ([2]; both populations, 0.5 and 1.0 mg, none were severe): mild to moderate | Half-life (t1/2) [4]: ~ 1 week | Mean pulse rate increase ([5]; semaglutide 0.5 mg): 2.1 bpm | Mean pulse rate increase ([5]; semaglutide 1.0 mg): 2.4 bpm | Development of anti-semaglutide antibodies [6]: No subjects developed anti-semaglutide antibodies
